The nature of series [1]: melting temperature; fluorescence melt of hairpins on a sequencing array, two-state fit, raised by 9.35 °C to match UV melts. The following applies: sodium 0.088 M. The procedure, abridged:
(§1)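 Library hairpins on a sequenced MiSeq flow cell carried annealed Cy3 and quencher oligos, and their Cy3 fluorescence was imaged in 50 mM Na-HEPES pH 8.0 with 25 mM NaCl, in 2.5 °C steps up to 60 °C. Signals were normalised to Cy3 before quenching and to control constructs. Melting temperature and folding enthalpy were obtained from bootstrapped two-state fits, combined by inverse-variance weighting across four replicates, and the fitted temperatures were then raised by 9.35 °C to match UV melts.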

A short description of series [2]: folding enthalpy; higher = less favourable; fluorescence melt of hairpins on a sequencing array, two-state fit. The settings on record: sodium 0.088 M. The procedure, abridged: as §1

Tm and folding enthalpy data for 36 sequences are collected here from the array DNA melting data of Ke et al. (doi:10.1101/2024.01.08.574731).

Turning to CGAGCGGAAACGCTATCG ((((((....)))..))), in series [1], the Tm amounted to 35.1 °C. The folding enthalpy in series [2] was -13.1 kcal/mol.
Consider CGAGCGGAAACGCTGTCG ((((((....)))..))), for which the Tm in series [1] worked out at 43 °C. In addition, the folding enthalpy in series [2] is -11.2 kcal/mol.
For the sequence CGAGCTCGGAAACGATCG (((..(((....)))))), the Tm in series [1] was 27.9 °C. In addition, in series [2], the folding enthalpy is -6.9 kcal/mol.
Regarding CGAGGCGGAAACGCGTCG (((.(((....))).))), in series [1], the Tm is 62.5 °C. In addition, the folding enthalpy in series [2] was -32.1 kcal/mol.
For the sequence CGAGGGAAACCTCG (((((....))))), in series [1], the Tm was 53.7 °C. The folding enthalpy in series [2] was -25.4 kcal/mol.
The corresponding values for CGAGTCGGAAACGAGTCG (((.(((....))).))) are 55.9 °C and -35.9 kcal/mol.
For the sequence CGAGTTCGGAAACGATCG (((..(((....)))))), the Tm in series [1] was 30.8 °C. The folding enthalpy in series [2] is -10.2 kcal/mol.
On to CGATACGGAAACGTCTCG (((.(((....))).))), for which, in series [1], the Tm came out at 42 °C. Also, the folding enthalpy in series [2] is -33.7 kcal/mol.
For the sequence CGATACGGAAACGTGTCG (((.(((....))).))), the Tm in series [1] is 52.8 °C. In addition, the folding enthalpy in series [2] was -51.4 kcal/mol.
The corresponding values for CGATACGGAAACGTTTCG (((.(((....))).))) are 45.9 °C and -34.6 kcal/mol.
The corresponding values for CGATAGAAATATCG (((((....))))) are 39.1 °C and -19.8 kcal/mol.
With CGATAGCGGAAACGCTCG (((..(((....)))))), the Tm in series [1] was found to be 41 °C. For the same sequence, the folding enthalpy in series [2] was -13.9 kcal/mol.
Regarding CGATATCGGAAACGATCG (((..(((....)))))), the Tm in series [1] was determined as 35.3 °C. In series [2], the folding enthalpy was -16.8 kcal/mol.
Turning to CGATCACGGAAACGTTCG (((..(((....)))))), the Tm in series [1] came out at 35.5 °C. The folding enthalpy in series [2] is -17.2 kcal/mol.
Consider CGATCGGAAACGATCTCG ((((((....)))..))), for which the Tm in series [1] was determined as 36.9 °C. For the same sequence, in series [2], the folding enthalpy was -12.1 kcal/mol.
On to CGATCTCGGAAACGATCG (((..(((....)))))), for which the Tm in series [1] came to 36.7 °C. For the same sequence, the folding enthalpy in series [2] was -20.3 kcal/mol.
For the sequence CGATTACGGAAACGTTCG (((..(((....)))))), the Tm in series [1] was found to be 38.5 °C. Also, in series [2], the folding enthalpy is -21.5 kcal/mol.
For CGCAACCGGAAACGGGCG (((..(((....)))))), the Tm in series [1] was found to be 50.1 °C. Further, the folding enthalpy in series [2] was -20.8 kcal/mol.
For CGCAACGGAAACGTAGCG (((.(((....))).))), the Tm in series [1] is 53.4 °C. Further, in series [2], the folding enthalpy is -38 kcal/mol.
With CGCACGCGGAAACGCGCG (((..(((....)))))), in series [1], the Tm amounted to 57 °C. The folding enthalpy in series [2] is -9.61 kcal/mol.
With CGCACGGAAACGTACGCG ((((((....)))..))), the Tm in series [1] came out at 46.1 °C. In series [2], the folding enthalpy was -22.1 kcal/mol.
Consider CGCACGGAAACGTGTGCG ((((((....)))..))), for which the Tm in series [1] was 57.5 °C. In addition, the folding enthalpy in series [2] was -17.6 kcal/mol.
Turning to CGCACGGAAACGTTAGCG ((((((....)))..))), the Tm in series [1] amounted to 44.8 °C. The folding enthalpy in series [2] was -31.9 kcal/mol.
The corresponding values for CGCAGCCGGAAACGGGCG (((..(((....)))))) are 47.9 °C and -20 kcal/mol.
For CGCATCGGAAACGAAGCG (((.(((....))).))), in series [1], the Tm came to 51.7 °C. The folding enthalpy in series [2] is -31.2 kcal/mol.
For CGCATCGGAAACGAGCG (((.(((....)))))), in that order: 49.5 °C and -31.8 kcal/mol.
In the case of CGCATGCGGAAACGCGCG (((..(((....)))))), the Tm in series [1] was 52.1 °C. Further, in series [2], the folding enthalpy is -20.8 kcal/mol.
With CGCCACCGGAAACGGGCG (((..(((....)))))), in series [1], the Tm is 49.3 °C. The folding enthalpy in series [2] is -26.2 kcal/mol.
For the sequence CGCCACGGAAACGTAGCG (((.(((....))).))), the Tm in series [1] worked out at 50.1 °C. Moreover, the folding enthalpy in series [2] is -37.7 kcal/mol.
As to CGCCACGGAAACGTCGCG (((.(((....))).))), in series [1], the Tm is 48.3 °C. Besides, in series [2], the folding enthalpy was -39.2 kcal/mol.
The corresponding values for CGCCAGAAATGGCG (((((....))))) are 66.4 °C and -31.5 kcal/mol.
For the sequence CGCCCGGAAACGGCGGCG ((((((....)))..))), in series [1], the Tm was 55.7 °C. Further, the folding enthalpy in series [2] was -24.4 kcal/mol.
Take CGCCCGGAAACGGCTGCG ((((((....)))..))): in series [1], the Tm came to 46.2 °C. For the same sequence, the folding enthalpy in series [2] was -21.1 kcal/mol.
With CGCCCGGAAACGGTTGCG ((((((....)))..))), in series [1], the Tm is 48.6 °C. In addition, the folding enthalpy in series [2] is -25.5 kcal/mol.
Regarding CGCCGACGGAAACGTGCG (((..(((....)))))), the Tm in series [1] stood at 45.5 °C. Besides, the folding enthalpy in series [2] was -27.6 kcal/mol.
Turning to CGCCGGCGGAAACGCGCG (((..(((....)))))), the Tm in series [1] stood at 51.5 °C. In series [2], the folding enthalpy is -21.1 kcal/mol.
